Reference: ChEMBL document CHEMBL5236552, “Discovery of Soticlestat, a Potent and Selective Inhibitor for Cholesterol 24-Hydroxylase (CH24H)” (J Med Chem, 2021)

Key:
[1] = biological target: Cholesterol 24-hydroxylase (Homo sapiens, UniProt Q9Y6A2); experiment: Inhibition of full length N-terminal his6-tagged human CH24H (28 to 494 residues) expressed in Escherichia coli DH5alpha using [14C] cholesterol as substrate preincubated for 15 mins followed by substrate addition and measured after 5 min in presence of beta-NADPH
Cholesterol 24-hydroxylase, sequence (Q9Y6A2 whole entry, the tested form may be a part): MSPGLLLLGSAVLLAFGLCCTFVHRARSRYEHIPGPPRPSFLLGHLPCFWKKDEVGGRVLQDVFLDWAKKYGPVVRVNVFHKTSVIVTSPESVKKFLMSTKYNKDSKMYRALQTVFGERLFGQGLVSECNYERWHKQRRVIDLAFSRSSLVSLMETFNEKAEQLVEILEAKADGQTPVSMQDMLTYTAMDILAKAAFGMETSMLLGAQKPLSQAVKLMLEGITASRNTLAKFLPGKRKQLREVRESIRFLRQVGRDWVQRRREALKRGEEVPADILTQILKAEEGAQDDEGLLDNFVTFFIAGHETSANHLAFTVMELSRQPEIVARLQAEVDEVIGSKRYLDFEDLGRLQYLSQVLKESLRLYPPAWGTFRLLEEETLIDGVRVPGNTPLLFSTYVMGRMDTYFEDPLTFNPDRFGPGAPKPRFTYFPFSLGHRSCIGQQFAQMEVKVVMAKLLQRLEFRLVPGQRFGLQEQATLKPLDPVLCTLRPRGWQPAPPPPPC

[2] = Inhibition of testosterone synthesis in human NCI-H295R cells at 10 uM by Enzyme immunoassay relative to control; format: functional
Method in brief: (§1)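 H295R adrenocortical cells grown in DMEM/F12 with 2.5% Nu-serum and 1% ITS-plus, seeded at 5×10^4 per well for three nights, then primed two nights with 20 µM forskolin. Cells washed, then exposed overnight to compound in DMEM/F12 with 1% ITS-plus and 20 µM forskolin. Cortisol, testosterone, aldosterone and corticosterone in the supernatant measured by competitive EIA against a calibration curve; triplicate, mean ± SEM.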

[3] = biological target: Cytochrome P450 2D6 (Homo sapiens, UniProt P10635); experiment: Inhibition of CYP2D6 (unknown origin) using bufuralol as substrate incubated for 10 to 20 mins in presence of NADPH-generating system by LC-MS/MS analysis
Cytochrome P450 2D6, sequence (P10635 whole entry): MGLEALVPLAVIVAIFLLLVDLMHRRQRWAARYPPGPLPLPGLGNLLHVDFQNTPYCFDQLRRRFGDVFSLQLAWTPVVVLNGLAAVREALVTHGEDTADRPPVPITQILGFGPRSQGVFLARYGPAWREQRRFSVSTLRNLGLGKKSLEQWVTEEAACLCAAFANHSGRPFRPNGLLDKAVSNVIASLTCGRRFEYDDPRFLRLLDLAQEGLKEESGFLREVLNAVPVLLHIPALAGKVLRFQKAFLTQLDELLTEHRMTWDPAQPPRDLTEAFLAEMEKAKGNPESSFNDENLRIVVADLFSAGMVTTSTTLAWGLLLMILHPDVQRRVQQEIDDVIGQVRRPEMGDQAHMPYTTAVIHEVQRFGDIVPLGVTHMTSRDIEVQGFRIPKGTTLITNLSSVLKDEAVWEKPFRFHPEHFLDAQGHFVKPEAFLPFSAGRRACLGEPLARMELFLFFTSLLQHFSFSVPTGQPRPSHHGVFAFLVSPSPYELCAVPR

[4] = Inhibition of aldosterone synthesis in human NCI-H295R cells at 10 uM by Enzyme immunoassay relative to control; format: functional; method in brief: as §1
[5] = Metabolic stability in human liver microsome assessed as clearance at 1 uM incubated for 15 to 30 mins in presence of NADPH by LC-MS/MS analysis; format: ADME; conditions: liver microsomes, time 15-30 min, read-out: CLH
Method in brief: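 Human liver microsomes (0.2 mg protein/mL) were mixed with compound (1 µM) in phosphate buffer (pH 7.4) and started with an NADPH-generating system. Incubated at 37 °C for 15 and 30 min, with zero-time samples as controls, then stopped with acetonitrile. Remaining compound in the supernatant was measured by LC/MS/MS.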

[6] = biological target: T1, Cytochrome P450 1A2 (Homo sapiens, UniProt P05177); experiment: Inhibition of CYP1A2 (unknown origin) using phenacetin as substrate incubated for 10 to 20 mins in presence of NADPH-generating system by LC-MS/MS analysis; format: ADME
T1 sequence (P05177 whole entry): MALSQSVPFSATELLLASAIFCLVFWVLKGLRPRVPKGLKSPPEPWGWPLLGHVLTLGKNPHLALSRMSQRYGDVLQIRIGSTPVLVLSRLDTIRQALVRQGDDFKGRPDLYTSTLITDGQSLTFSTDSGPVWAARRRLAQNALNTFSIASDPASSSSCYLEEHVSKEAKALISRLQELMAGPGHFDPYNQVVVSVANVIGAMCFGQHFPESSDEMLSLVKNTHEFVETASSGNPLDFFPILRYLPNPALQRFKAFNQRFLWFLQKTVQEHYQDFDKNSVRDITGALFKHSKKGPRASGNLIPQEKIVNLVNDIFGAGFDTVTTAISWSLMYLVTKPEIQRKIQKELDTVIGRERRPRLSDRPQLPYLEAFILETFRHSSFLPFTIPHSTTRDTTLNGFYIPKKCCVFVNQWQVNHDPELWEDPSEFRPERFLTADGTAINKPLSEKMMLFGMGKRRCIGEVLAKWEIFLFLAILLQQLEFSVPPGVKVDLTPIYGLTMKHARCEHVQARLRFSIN
Method in brief: (§2)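 Recombinant CYP-expressing microsomes (CYP1A2, 2C8, 2C9, 2C19, 2D6, 3A4) in 50 mM phosphate buffer pH 7.4 with NADPH-generating system. Substrates: phenacetin, amodiaquine, tolbutamide, (S)-mephenytoin, bufuralol, testosterone, respectively. Test compounds at 1–100 µM final, 0.5% final solvent. Incubated 10–20 min at 37 °C in duplicate, stopped with acetonitrile. Metabolite peaks read by LC/MS/MS; activity given as % remaining versus no-inhibitor control.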

[7] = biological target: Cytochrome P450 2C9 (Homo sapiens, UniProt P11712); experiment: Inhibition of CYP2C9 (unknown origin) using tolbutamide as substrate incubated for 10 to 20 mins in presence of NADPH-generating system by LC-MS/MS analysis; format: ADME; method in brief: as §2
Cytochrome P450 2C9, sequence (P11712 whole entry): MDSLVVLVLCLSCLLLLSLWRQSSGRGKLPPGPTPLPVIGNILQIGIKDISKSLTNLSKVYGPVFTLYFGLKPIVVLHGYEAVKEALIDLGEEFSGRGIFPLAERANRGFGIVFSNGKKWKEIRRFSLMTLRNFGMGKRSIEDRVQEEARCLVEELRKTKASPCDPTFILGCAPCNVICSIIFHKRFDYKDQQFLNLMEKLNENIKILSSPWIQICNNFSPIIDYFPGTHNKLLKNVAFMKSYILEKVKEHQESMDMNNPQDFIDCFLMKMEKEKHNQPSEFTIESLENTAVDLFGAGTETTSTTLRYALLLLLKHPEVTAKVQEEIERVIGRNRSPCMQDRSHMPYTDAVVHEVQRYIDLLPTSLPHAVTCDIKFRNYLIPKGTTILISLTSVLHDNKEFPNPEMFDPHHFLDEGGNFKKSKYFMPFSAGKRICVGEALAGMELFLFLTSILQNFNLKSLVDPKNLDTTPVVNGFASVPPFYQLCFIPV

[8] = test system: Mus musculus; experiment: In vivo inhibition of […] CH24H in po dosed C57BL/6N mouse brain assessed as reduction in 24HC level measured upto 24 hrs; format: functional, organism-based; conditions: dose 1-10 mg/kg
Method in brief: (§3)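 Female C57BL/6N mice, 7–8 weeks, 3 per group; single oral gavage in 0.5% aqueous methylcellulose (10 mL/kg) at 1, 3 or 10 mg/kg. Brains collected up to 24 h after dosing and homogenized in about 4-fold saline. 24HC extracted with acetonitrile/methanol/formic acid, quantified by UPLC on a C18 column at 40 °C, and expressed as % of control; mean + SD.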

[9] = Inhibition of cortisol synthesis in human NCI-H295R cells at 10 uM by Enzyme immunoassay relative to control; format: functional; method in brief: as §1
[10] = test system: Mus musculus; experiment: In vivo inhibition of […] CH24H in C57BL/6N mouse brain assessed as reduction in 24HC level at 3 mg/kg, po measured after 24 hrs relative to control; format: functional; method in brief: as §3
[11] = biological target: T2, Cytochrome P450 2C8 (Homo sapiens, UniProt P10632); experiment: Inhibition of CYP2C8 (unknown origin) using amodiaquine as substrate incubated for 10 to 20 mins in presence of NADPH-generating system by LC-MS/MS analysis; format: ADME; method in brief: as §2
T2 sequence (P10632 whole entry): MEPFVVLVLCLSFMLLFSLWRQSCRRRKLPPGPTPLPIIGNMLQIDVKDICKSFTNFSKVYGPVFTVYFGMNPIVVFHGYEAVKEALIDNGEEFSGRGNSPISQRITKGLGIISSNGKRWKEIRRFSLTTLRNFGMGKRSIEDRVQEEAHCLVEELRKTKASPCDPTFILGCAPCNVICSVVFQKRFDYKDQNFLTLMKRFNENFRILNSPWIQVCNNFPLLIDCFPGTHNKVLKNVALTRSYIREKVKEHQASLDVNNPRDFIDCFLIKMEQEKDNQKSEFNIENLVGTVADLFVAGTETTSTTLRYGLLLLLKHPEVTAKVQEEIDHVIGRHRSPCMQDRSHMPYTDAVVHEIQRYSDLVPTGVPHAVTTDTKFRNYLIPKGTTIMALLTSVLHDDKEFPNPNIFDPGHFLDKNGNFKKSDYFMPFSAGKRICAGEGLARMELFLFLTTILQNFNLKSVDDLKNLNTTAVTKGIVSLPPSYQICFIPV

[12] = Drug concentration in po dosed C57BL/6N mouse brain measured upto 24 hrs by LC-MS analysis; format: ADME, organism-based; conditions: in vivo, dose 1-10 mg/kg
Method in brief: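 Female C57BL/6N mice, 7–8 weeks, 3 per group; single oral gavage at 1, 3 and 10 mg/kg in 0.5% aqueous methylcellulose (10 mL/kg). Brains taken at 0.5–24 h (from 0.25 h at 10 mg/kg) and homogenized in about 4-fold saline. Homogenate mixed with acetonitrile plus internal standard, centrifuged, and quantified by LC-MS/MS in MRM mode (m/z 374.20→183.10).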

[13] = biological target: Cytochrome P450 2C19 (Homo sapiens, UniProt P33261); experiment: Inhibition of CYP2C19 (unknown origin) using (S)-mephenytoin as substrate incubated for 10 to 20 mins in presence of NADPH-generating system by LC-MS/MS analysis
Cytochrome P450 2C19, sequence (P33261 whole entry): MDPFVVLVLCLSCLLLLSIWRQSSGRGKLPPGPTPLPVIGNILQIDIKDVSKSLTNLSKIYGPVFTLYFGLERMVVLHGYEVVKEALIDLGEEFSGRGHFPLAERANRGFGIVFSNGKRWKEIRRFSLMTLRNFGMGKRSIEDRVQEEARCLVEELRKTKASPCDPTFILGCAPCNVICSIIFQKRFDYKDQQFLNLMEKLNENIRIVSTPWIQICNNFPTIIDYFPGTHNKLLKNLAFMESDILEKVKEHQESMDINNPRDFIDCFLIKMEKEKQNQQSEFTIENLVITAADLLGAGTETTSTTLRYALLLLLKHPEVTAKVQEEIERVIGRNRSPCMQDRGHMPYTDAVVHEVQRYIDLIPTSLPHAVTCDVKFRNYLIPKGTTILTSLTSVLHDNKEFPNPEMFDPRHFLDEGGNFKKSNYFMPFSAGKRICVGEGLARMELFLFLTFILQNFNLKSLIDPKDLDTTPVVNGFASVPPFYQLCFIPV

[14] = Inhibition of corticosterone synthesis in human NCI-H295R cells at 10 uM by Enzyme immunoassay relative to control; format: functional; method in brief: as §1
[15] = biological target: CYP3A4 (Homo sapiens, UniProt P08684); experiment: Inhibition of CYP3A4 (unknown origin) at 10 uM using testosterone as substrate incubated for 60 mins by LC-MS/MS analysis relative to control; format: ADME; conditions: probe testosterone
CYP3A4, sequence (P08684 whole entry): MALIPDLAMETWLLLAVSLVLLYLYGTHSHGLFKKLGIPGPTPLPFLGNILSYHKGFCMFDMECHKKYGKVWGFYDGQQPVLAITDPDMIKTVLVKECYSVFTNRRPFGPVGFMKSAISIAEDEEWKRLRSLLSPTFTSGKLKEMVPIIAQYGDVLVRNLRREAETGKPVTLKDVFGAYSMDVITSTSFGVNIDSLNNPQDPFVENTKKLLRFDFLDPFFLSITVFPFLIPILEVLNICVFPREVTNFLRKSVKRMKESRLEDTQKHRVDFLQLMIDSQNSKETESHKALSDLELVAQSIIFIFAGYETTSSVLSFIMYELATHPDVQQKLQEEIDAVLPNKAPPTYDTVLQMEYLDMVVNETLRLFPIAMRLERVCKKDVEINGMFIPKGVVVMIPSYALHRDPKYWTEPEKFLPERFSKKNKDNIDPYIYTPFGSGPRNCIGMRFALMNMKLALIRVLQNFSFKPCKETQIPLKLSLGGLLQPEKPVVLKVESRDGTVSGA
Method in brief: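 CYP3A4-expressing microsomes in 50 mmol/L phosphate buffer (pH 7.4) with an NADPH-generating system (MgCl2, β-NADP+, glucose-6-phosphate, G6P dehydrogenase). Testosterone was the substrate and test compound was 10 µmol/L, with final solvent at 0.5%. Incubated 60 min, stopped with acetonitrile, and 6β-hydroxytestosterone read by LC/MS/MS. Run in triplicate; reported as % activity remaining versus an inhibitor-free control.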

[16] = test system: Mus musculus; experiment: In vivo inhibition of […] CH24H in C57BL/6N mouse brain assessed as reduction in 24HC level at 10 mg/kg, po measured after 24 hrs relative to control; format: functional; method in brief: as §3

Row | SMILES | IC50 [1] | inhibition at 1 h, 10 µM [15] | other results
1 | C[C@@H](c1ncncc1F)[C@](O)(Cn1cncn1)c1ccc(F)cc1F [VORICONAZOLE] | > 10000 nM | – | –
2 | O=C(c1cccnc1-c1ccncc1)N1CCC(O)(Cc2ccccc2)CC1 [SOTICLESTAT] | 7.4 nM | 28% | inhibition at 10 µM [2]: -0.4%; IC50 [3]: > 100000 nM; inhibition at 10 µM [4]: -3.8%; microsomal CLint at 1 µM [5]: 22 µL/min/mg; IC50 [6]: > 100000 nM; IC50 [7]: 19000 nM; inhibition [8]: Dose-Dependent Effect; inhibition at 10 µM [9]: 0.2%; inhibition in vivo at 3 mg/kg [10]: 25%; IC50 [11]: 62000 nM; Drug uptake [12]: Dose-Dependent Effect; IC50 [13]: 14000 nM; inhibition at 10 µM [14]: -6%; inhibition in vivo at 10 mg/kg [16]: 33%
3 | Cc1ccccc1C1=NN(C(=O)c2ccncc2)C(C)(C)C1 | 60 nM | – | –
4 | Cc1cccc(C(=O)N2CCC(O)(Cc3ccccc3)CC2)c1-c1ccncc1 | 130 nM | 77% | –
5 | COC(=O)c1cc(C)ccc1-c1ccncc1 | 1900 nM | – | –
6 | O=C(c1cccnc1-c1ccncc1)N1CCC(O)(Cc2ccccn2)CC1 | 100 nM | 5.3% | –
7 | O=C(c1ccccc1-c1ccncn1)N1CCC(O)(Cc2ccccn2)CC1 | 36 nM | 8.8% | microsomal CLint at 1 µM [5]: 9 µL/min/mg
8 | Cc1ccc(-c2ccncc2C)c(C(=O)N2CCC(O)(Cc3ccccc3)CC2)c1 | 4.9 nM | 91% | –
9 | Cc1ccc(C(=O)N2CCC(O)(Cc3ccccc3)CC2)c(-c2ccncc2)c1 | 4.4 nM | 65% | –
10 | Cc1ccc(-c2ccncc2)c(C(=O)N2CCN(C(=O)c3ccccc3)CC2)c1 | > 10000 nM | – | –
11 | Cc1ccc(-c2ccncc2)c(C(=O)N2CCC(Cc3ccccc3)CC2)c1 | 110 nM | – | –
12 | Cc1ccc(-c2ccncc2F)c(C(=O)N2CCC(O)(Cc3ccccc3)CC2)c1 | 17 nM | 77% | –
13 | Cc1ccc(-c2ccncc2)c(C(=O)N2CCC(O)(Cc3ccccc3)CC2)c1 | 2.7 nM | 67% | –
14 | Cc1ccc(-c2ccncc2)c(C(=O)N2CCC(Cc3ccccc3)C(O)C2)c1 (racemic) | 16 nM | – | –
15 | O=C(c1ccncc1)N1N=C(c2ccccc2)CC1(O)C(F)(F)F (stereo not drawn) | 350 nM | – | –
